From paper PMC9208026 (Journal of pharmacological sciences, 2022)

Assays:
[1] = tested on: bovine type II collagen antibody; test: Collagen antibody level in CIA mice serum; format: in vivo, DBA1 mice; conditions: CIA mice serum at end of study, ELISA, N = 6
Method in brief: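 Serum came from CIA DBA1 mice (N = 6 per group) at the end of the study, spun at 10,000 rpm for 10 min, then cleared at 10,000 rpm for 3 min and diluted 1:40,000. Anti-bovine type II collagen ELISA: wells blocked 1 h at room temperature; standards and samples 2 h; secondary antibody 1 h; TMB 15 min; stopped and read at A450. Levels were taken from a standard curve; mean ± SEM.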

[2] = tested on: collagen-induced arthritis (CIA) joints; test: Histopathology study of limbs; format: in vivo, DBA1 mice; conditions: MTX 1.5 mg/kg i.p., CIA mice limbs, H&E, N = 4

## CN(Cc1cnc2nc(N)nc(N)c2n1)c1ccc(C(=O)N[C@@H](CCC(=O)O)C(=O)O)cc1 [MTX, Methotrexate]
[1]
  bovine collagen antibody level in serum compared to vehicle group: lower
[2]
  histopathological changes (inflammation, synovial hyperplasia, cartilage/bone erosion): reduced occurrence of the changes
